The source made the active and inactive calls. The calls are words filed in the database; no cut-off is given here.

For six compounds, Activity results are on record in ChEMBL document CHEMBL1147063, “Diazonamide toxins reveal an unexpected function for ornithine delta-amino transferase in mitotic cell division” (2007).

Experiment [1] concerns Ornithine aminotransferase, mitochondrial (Xenopus laevis). Briefly: Binding affinity to ornithine delta-amino transferase in RanGTP L43E mutant pre-treated Xenopus egg extracts. The settings on record: egg extract.
The target in experiment [2] is T1, Ornithine aminotransferase, mitochondrial (Homo sapiens) (UniProt P04181).
T1 sequence (whole entry): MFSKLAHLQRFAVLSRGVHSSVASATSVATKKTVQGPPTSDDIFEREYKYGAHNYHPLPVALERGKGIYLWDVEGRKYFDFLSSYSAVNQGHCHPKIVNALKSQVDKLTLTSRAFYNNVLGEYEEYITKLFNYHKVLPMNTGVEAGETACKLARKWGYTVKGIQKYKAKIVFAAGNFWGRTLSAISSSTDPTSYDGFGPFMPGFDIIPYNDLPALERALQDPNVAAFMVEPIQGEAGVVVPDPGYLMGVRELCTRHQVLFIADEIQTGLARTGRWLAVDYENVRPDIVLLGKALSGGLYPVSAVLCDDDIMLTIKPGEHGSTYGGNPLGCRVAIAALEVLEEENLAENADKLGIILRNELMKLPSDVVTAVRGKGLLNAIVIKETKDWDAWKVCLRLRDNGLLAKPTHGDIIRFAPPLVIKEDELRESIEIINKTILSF
The experiment can be described thus: Binding affinity to ornithine delta-amino transferase in human HeLa cells by silver stained SDS/PAGE method. It is filed as cell-based. A digest of the protocol: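 HeLa nuclear extract, dialysed into buffer B (20 mM Hepes-KOH pH 7.5, 10 mM KCl, 1.5 mM MgCl₂, EDTA, EGTA, DTT, PMSF, plus 150 mM NaCl) with 0.1% Nonidet P-40. Extract fractionated on Hitrap Q anion exchange; fractions incubated overnight at 4°C with biotinylated probe precoupled to avidin agarose. Bound proteins resolved by silver-stained SDS/PAGE; specific ~50 kDa bands identified by mass spectrometry.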

In another experiment the test system is Xenopus. Briefly: Effect on RanGTP L43E mutant-stimulated microtubule aster formations in Xenopus egg extract.
The subject of experiment [3] is HeLa. Briefly: Antimitotic activity in human HeLa cells. It is filed as functional, cell-based.
The nature of experiment [4]: Binding affinity to tubulin.
In experiment [5] the target is T2, Ornithine aminotransferase, mitochondrial (Mus musculus) (UniProt P29758).
T2 sequence (whole entry): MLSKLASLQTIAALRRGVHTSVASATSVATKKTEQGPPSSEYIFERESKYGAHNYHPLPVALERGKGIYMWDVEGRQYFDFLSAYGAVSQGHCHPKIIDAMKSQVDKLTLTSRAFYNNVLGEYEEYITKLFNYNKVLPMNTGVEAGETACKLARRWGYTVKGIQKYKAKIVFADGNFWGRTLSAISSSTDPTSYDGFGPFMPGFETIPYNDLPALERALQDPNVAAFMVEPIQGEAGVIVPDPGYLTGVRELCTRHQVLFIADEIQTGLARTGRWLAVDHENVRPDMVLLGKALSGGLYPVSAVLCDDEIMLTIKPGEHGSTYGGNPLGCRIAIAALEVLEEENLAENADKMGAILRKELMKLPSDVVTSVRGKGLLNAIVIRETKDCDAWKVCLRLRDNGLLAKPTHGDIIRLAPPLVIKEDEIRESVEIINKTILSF
Briefly: Inhibition of ornithine delta-amino transferase activity in mouse liver mitochondria. A digest of the protocol: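 Crude OAT prepared from mouse liver. Enzyme added last with a compound dilution series; shaken at 37°C for 20 min. Δ¹-pyrroline-5-carboxylate detected by reaction with o-aminobenzaldehyde; absorbance read at 443.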

The test system of experiment [6] is HeLa. Briefly: Cell cycle arrest in human HeLa cells by accumulation at 4N stage at 30 nM after 24 hrs. It is filed as functional. A digest of the protocol:
(§1)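 HeLa cells exposed to 30 nM compound for the indicated times. DNA content measured by FACS to score 2N versus tetraploid (4N) populations.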

Experiment [7] concerns HeLa. Briefly: Cell cycle arrest in human HeLa cells by accumulation at 2N stage at 30 nM after 24 hrs. It is filed as functional. A digest of the protocol: as §1
Experiment [8] deals with HeLa. The experiment can be described thus: Cell cycle arrest in human HeLa cells assessed as phosphorylated histone H3 level at 30 nM after 24 hrs. Format: functional, cell-based. A digest of the protocol:
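HeLa cells dosed with 30 nM compound for a time course. Cell extracts immunoblotted for phosphorylated histone H3 as mitotic marker, with actin as loading reference.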

Another experiment concerns U2OS. The experiment can be described thus: Cell cycle arrest in human U2OS cells assessed as abnormal spindle structure formation at 30 nM after 16 hrs. Format: functional, cell-based.
For experiment [9], the system named is HeLa. The experiment can be described thus: Cell cycle arrest in human HeLa cells assessed as abnormal spindle structure formation at 30 nM after 24 hrs. Format: functional, cell-based. The procedure, abridged: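 HeLa cells grown 24 h with or without 30 nM compound, then fixed in 4% formaldehyde. Stained with anti-α-tubulin monoclonal (1:1,000) and DAPI; spindle and nuclear morphology imaged by confocal microscopy. Abnormal mono-/multipolar spindles and multinucleate cells counted as a percentage of cells.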

On to `CC(CCCCNC(=O)CCCC[C@@H]1SC[C@@H]2NC(=O)N[C@@H]21)[C@H](O)C(=O)N[C@H]1Cc2ccc3c(c2)[C@]24C5=C(N=C(O5)[C@H](C(C)C)NC1=O)c1nc(Cl)c(o1)-c1c(Cl)[nH]c5cccc(c15)-c1cccc2c1O[C@@H]4O3` (stereo partly specified), for which the outcome in experiment [1], in experiment [4] and in [5] was inactive. The result (in [2]; in the experiment on Xenopus; in the experiment on HeLa [3]) was Active.

Consider `CC(CCCCNC(=O)CCCC[C@@H]1SC[C@@H]2NC(=O)N[C@@H]21)[C@H](O)C(=O)N[C@H]1Cc2ccc3c(c2)[C@]2(C4=C(c5nc(Cl)c(-c6c(Cl)[nH]c7ccccc67)o5)N=C(O4)[C@H](C(C)C)NC1=O)c1ccccc1O[C@@H]2O3` (stereo partly specified), for which the outcome in experiment [2] and in [4] was inactive.

As to `[H][C@]12Nc3c4cccc3[C@]13C1=C(N=C(O1)[C@H](C(C)C)NC(=O)[C@@H](NC(=O)[C@@H](O)C(C)C)Cc1ccc(c3c1)O2)c1nc(Cl)c(o1)-c1c(Cl)[nH]c2cccc-4c12` [DIAZONAMIDE A], the Activity was determined as 85.69% in the experiment on HeLa [6] and 6.9% in the experiment with HeLa [7].

With `CC(C)[C@H](O)C(=O)N[C@H]1Cc2ccc3c(c2)[C@]24C5=C(N=C(O5)[C@H](C(C)C)NC1=O)c1nc(Cl)c(o1)-c1c(Cl)[nH]c5cccc(c15)-c1cccc2c1N[C@@H]4O3`, the outcome with HeLa [8], in the experiment with U2OS and in the experiment on HeLa [9] was Active. Besides, the result in [5] was inactive.

Regarding `C#CC(N)CCC(=O)O` (stereo unspecified), the outcome in experiment [5] was Active.

As for `CC(C)[C@H](O)C(=O)N[C@H]1Cc2ccc3c(c2)[C@]24C5=C(N=C(O5)[C@H](C(C)C)NC1=O)c1nc(Cl)c(o1)-c1c(Cl)[nH]c5cccc(c15)-c1cccc2c1O[C@@H]4O3`, in experiment [5], the result was inactive.
